Laboratory results from the EternaBench riboswitch data.

System: MS2 coat protein
Experiment: apparent Kd, MS2 coat protein; higher = weaker binding; RNA-MaP array; FMN 200 µM where present
How it was run: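 Designs were transcribed by stalled E. coli RNA polymerase on Illumina sequencing-chip clusters. They were titrated with SNAP-549-labelled MS2 coat protein from 0.7 or 1.5 nM, doubling to 3 µM, without and then with constant ligand. Buffer: 100 mM Tris-HCl pH 7.5, 80 mM KCl, 4 mM MgCl2, BSA, DTT, yeast tRNA, Tween-20. Green signal was normalised to red-channel RNA signal and control-cluster median Fmax. Apparent Kd is the median of filtered per-cluster binding-curve fits.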

[1] = ligand present: flavin mononucleotide, designed as: ON switch for flavin mononucleotide
[2] = designed as: ON switch for flavin mononucleotide, no ligand
[3] = designed as: OFF switch for flavin mononucleotide, no ligand
[4] = ligand present: flavin mononucleotide, designed as: OFF switch for flavin mononucleotide

Sequence	apparent Kd [1] [nM]	apparent Kd [2] [nM]	apparent Kd [3] [nM]	apparent Kd [4] [nM]
AAACACGGACAUGAGGAUCACCCAUGUGGCGAAAGCCUUGGAAGAAGGCCGAUUGCAAAGCAAUCGGAGGAUAUUCAUACCGUG	5.57	–	–	–
ACUGUCGCGUGAGGAUAUGGUCUGCAGUGCUGACCAGAAGGCAUGUCGAUAGACAUGAGGAUCACCCAUGUGGUUAGGGCGGCU	298	619	–	–
AGCUAGUCAGGAUAUACGAACACGUCAAAAGACUUGAAGGGACAUGAGGAUCACCCAUGUAGAAGGGACUAGCA	–	–	35.1	123
UCACGGUAUGUAGGAUAUGCAUAGCAUUGCUAUGCAGAAGGACAUGAGGAUCACCCAUGUAUGUAUUCCAUACUAAUCCCGUGA	–	–	5.65	5.56
UGGAUCAAUACAGGAUAUGGUGACGCACAUGAGGAUCACCCAUGUCCGCAGCGUGCUCAGCACGCCCAGAAGGGUAUUGACUCG	88.8	731	–	–
AUUGAGCUAGGAUAUACAUGAGGAUCACCCAUGUAGCAAAAUAGCUAUACAUGAUCGGGUAGAAGGAGCGCGAG	–	–	13.6	20.5
GAGCGGGAAACAUGAGGAUCACCCAUGUGAUGUAUCCUCACGUAGGAUAUGCACACGAGAAGUGUGCAGAAGGGCGACCCGGUC	–	–	1100	1260
UUACCUCAUGAGAAGGACAUGAGGAUCACCCAUGUAGGAUAUCGUGGGAGACAGGUAUUGAAUCUUCGGAUUCAAUACCAGUCU	27.6	396	–	–
UUCCUGUCAGGAUAUGACUAGAUGCACGAAAGUGUUUUUAGUUAGAAGGGACAUGAGGAUCACCCAUGUAGUCC	–	–	24.1	40
CUUUUGUGAGGAUAUUAGUAGUAAAUAAAUAAAAUUAUUACUGAGAAGGCACAUGAGGAUCACCCAUGUUCCUC	–	–	32.5	405
AACCGACAUGAGGAUCACCCAUGUCAGGAUAUGGACUGACACCGAAAGGGUGGCGGAACCAGAAGGGACUGGGC	–	–	36.3	96.5
ACAUGGAAGCAGGAUAUGCUUGUAUAAUUGUUUGCAGAAGGGCUAACAUGAGGAUCACCCAUGUAAGAGGUCUA	–	–	16.2	25.8
CUAUAUAAUACCUCAUGUACAUGAGGAUCACCCAUGUUAACAAAGGAUAUAUUUAUAUUAAUAAAGUAGAAGGUUGUACUAUUU	–	–	19.5	17.1
CCAUCAGCGAACGAUACGAAUGGACAUGAGGAUCACCCAUGUAGAAGGACAGGAGAAUAACGGCUGUAGGAUAUACAUUUAGUG	–	–	40.3	31.2
CGUAGGAUGCAGAAGGCAUGAACAUGAGGAUCACCCAUGUUAAAAGACAUGAGGAUAUGCAUCCUACGAAAAGUGCGAAAGCAC	4.54	5.15	–	–
GUCGGAAACGACAAAAGUAGCAUACGAGAAGGCUGAUCCAAGACAUGAGGAUCACCCAUGUAGUUAGAGGAUAUUGGAUGCUAC	10.7	63.8	–	–
CACUCGUGUCUAGGAUAUGAGUGACAAGCGCGAGAUUUUCUCACCGCUAGCUCAGAAGGAGACAUGAGGAUCACCCAUGUAAGG	–	–	165	20.3
UAGAAGUCAGGAUAUCCAUGGCGGCACUUGCGUGGUGGCGUGGAGAAGGGACAUGAGGAUCACCCAUGUAAAGC	–	–	48.7	37
UAGUAGAUCCGAGGAUAUACAAUCCGGAAACGGUACAUGAGGAUCACCCAUGUAGAAGGCGGAUCUACAGGUACUAAAGUACCC	–	–	5.89	8.32
CCGAUACGAGGAUAUACAUGAGGAUCACCCAUGUAGUGGACCGAGCGUCGGUGUCUCAGUAGAAGGCGUUAAGA	–	–	16.2	17.3
AUAUUGUGAGGAUAUGAACUUAGUAUCGAAAGAUACUAUGUUCAGAAGGCACAUGAGGAUCACCCAUGUUUCUC	–	–	81.7	569
UUGGACGUCGUAGGAUCUGUAGGAUAUUCCUACAUGAGGAUCACCCAUGUUGACAUGGAAGAAGGACAGAAGGACGAUGUCCAU	3.7	6.35	–	–
CGCUACUACCAGAAGGACAUGAGGAUCACCCAUGUAGGAUAUGGGUUACACGUUCCUGUGAAUUGUUACUACGCUACGUAUGCG	21.5	401	–	–
UUAAAUCGAAACAUGAGGAUCACCCAUGUGUUGUAAUUAACAUAGGAUAUGUAUAUACUUUUUAAAUAGAAGGAUGAUAAUACU	11.6	16.1	–	–

Sequence	apparent Kd [1] [nM]	apparent Kd [2] [nM]	apparent Kd [3] [nM]	apparent Kd [4] [nM]
CUUUUGUGAGGAUAUUAGUAGUAAAUAAAUAAAAUUACUAUUGAGAAGGCACAUGAGGAUCACCCAUGUUCCUC	–	–	31.4	182
UCUGAUUGGUGAGGAUAUACAUAAUUUAUAACUGUAGAAGGCACAAACCUCAAGACAUGAGGAUCACCCAUGUGGUAUUUAGAU	–	–	285	475
ACGAUGUCAGGAUAUCGAUCACGGGUCUGAAGACACGUGUUUGAGAAGGGACAUGAGGAUCACCCAUGUGUCUC	–	–	122	314
UAUUUGCAAGGAUAUGAUUUAAGUAACAUGAGGAUCACCCAUGUUUUUCCGUUGUUAUGUUCAGAAGGUGCGUGAU	–	–	58.6	74.9
GACAUGAGGAUCACCCAUGUACAGAUAGAGGAACUCUAAUUGAGAAGGGACUUGAAACAAUCAUGUCAGGAUAUCAGUGGCGAC	41	86.7	–	–
CUAAGACGAUGUCACGUUGUCGGGACAGAAGGCACGUACAUGAGGAUCACCCAUGUAAAACACAGUGAGGAUAUGUACCUGCGA	8.1	30.8	–	–
GUACAGUAGUGAGGAUAUACGAGAUCGAUAGAUCGGCGAUCCAUUUAUACAUGAGGAUCACCCAUGUAGAAGGCACUUCUGUAC	–	–	5.73	61.7
AGAUACAACCAGAAGGACAUGAGGAUCACCCAUGUAGGAUAUGGGUUACACGUGCCUGGGAAGUGUAACGACGCUACGAAGAGU	8.3	31.4	–	–
AGAUAACACCAGAAGGACAUGAGGAUCACCCAUGUAGGAUAUGGGCAUCACUCGAGAAAGAAAAGACCAAGUGGACACAUGGUC	11	147	–	–
UGGGUGGUCCGAGGAUAUGUCACAUGAGGAUCACCCAUGUAAAACCAAGAGACAGAAGGCGGACAUAGACGCCCAAUUGCGCUC	5.03	30.7	–	–
GCUGUCGCAUGAGGAUAUGGUCUGCUUUGCAGACCAGAAGGCAUGUCAAUAGACAUGAGGAUCACCCAUGUAGUUAAGACAGCA	46.6	766	–	–
ACUGUCCGAGAGAAGGGAACAUGAGGAUCACCCAUGUUACCUCACCUGGUGACGGAACUCCAAGUUCAGGAUAUCUCGAGCGGU	–	–	4.72	6.53
UGUCGGAGCAGAGGAUAUUACAUGAGGAUCACCCAUGUAUGAACCAAUAGCUGGAAACAGCAAUGCAAGAAGGCUGCUCCGACA	–	–	5.05	6.53
AAAUAACAUGAGGAUCACCCAUGUCCGCGCCAUCAAGGAUAUGGGUGCCGGCUAGGUCAGCUAGAAGGUGGUGGUG	34.5	28.8	–	–
UUGGAGUACGUAGGAUAUGUAGGAUAUUCCUACAUGAGGAUCACCCAUGUAUGAAUGGAAGAAGGACAGAAGGACGUGCUCCAU	13.9	19.8	–	–
AACCUAAAACAGAAGGCCAGCUACAUGAGGAUCACCCAUGUCGAAUCAUGGAGGAUAUGUUGUAAUUUACUCGCAGAUGAGUGC	5.92	–	–	–
AGCUACGUUUCGUAGCAGCUAGGUGAGGAUAUCCUUAACAUGAGGAUCACCCAUGUAUAGCCAUGGGAGAAGGCGCCUAGAAAG	55.3	723	–	–
AUGAGCUCGUCAGGAUAUACGUCACUGCGUCAGCAGUGUGGUAAGAUCACAUGAGGAUCACCCAUGUAGAAGGGACGAGCUGAU	–	–	14.6	307
GGAUAGGACAGAGGAUAUACGUGCCAGAGAUACUAGCAAAAUUUCCUCACAUGAGGAUCACCCAUGUAGAAGGCUGUCCUAUCG	–	–	33.6	293
GUGCCUUGGGAGAAGGUAUUAAGCAAAGCAAUAUAAGGAUAUUCAUACCGGAAACGGACAUGAGGAUCACCCAUGUGGCACAAA	233	713	–	–
GGAUCGUAUGUCAGGAUAUACCACUGGAUACAGUGGUAGAAGGGACAUGAGGAUCACCCAUGUUCUAUCGAUCC	–	–	15.9	20.4
AGGGAGUGAGGAUAUGCUGCUCGUCACUUGCGUGAUGAGUAGCAGAAGGUACAUGAGGAUCACCCAUGUAAAAA	–	–	28.4	19
CGCUGUCAUGCAGGAUAUGCAUUGGAUUACAAUGCAGAAGGGCGAUUACAUGAGGAUCACCCAUGUGUAGACAGUGAAGAAAAG	13.8	145	–	–
CCCAUGUUAGGAUAUCGGCUCCGCCGUUCCACAUGGCGCUCCGAGAAGGAACAUGAGGAUCACCCAUGUAAAGA	–	–	39.1	140
